Source: ChEMBL document CHEMBL2434871, “Discovery of a potent dual EGFR/HER-2 inhibitor L-2 (selatinib) for the treatment of cancer” (Eur J Med Chem, 2013)

How the values were obtained:
Rattus norvegicus [1] = test: Elimination half life in Wistar rat at 100 mg/kg, po assessed as lapatinib; assay type: ADME, organism-based; design: dose 100 mg/kg, route oral; conditions: in vivo
How it was run: (§1)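 Male Wistar rats (220 ± 10 g), n = 4 per group, given the tosylate salt orally by gavage at 100 mg/kg, suspended in 0.5% sodium carboxymethylcellulose. Blood was sampled at 0.25 to 24 h. Parent compound and the lapatinib metabolite were extracted by C18 solid-phase extraction and analysed by LC/MSn.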

[2] = Elimination half life in Wistar rat at 100 mg/kg, po; assay type: ADME, organism-based; design: dose 100 mg/kg, route oral; conditions: in vivo, read-out: beta t1/2 (converted); how it was run: as §1
Rattus norvegicus [3] = test: Mean residence time in Wistar rat at 100 mg/kg, po assessed as lapatinib; assay type: ADME, organism-based; design: dose 100 mg/kg, route oral; conditions: in vivo; how it was run: as §1
[4] = Mean residence time in Wistar rat at 100 mg/kg, po; assay type: ADME, organism-based; design: dose 100 mg/kg, route oral; conditions: in vivo; how it was run: as §1
Rattus norvegicus [5] = test: AUC (0 to infinity) in Wistar rat at 100 mg/kg, po assessed as lapatinib; assay type: ADME, organism-based, Plasma; design: time infinity, dose 100 mg/kg, route oral; conditions: in vivo; how it was run: as §1
[6] = AUC (0 to infinity) in Wistar rat at 100 mg/kg, po; assay type: ADME, organism-based; design: time infinity, dose 100 mg/kg, route oral; conditions: plasma; how it was run: as §1
Rattus norvegicus [7] = test: AUC (0 to t) in Wistar rat at 100 mg/kg, po assessed as lapatinib; assay type: ADME, organism-based, Plasma; design: dose 100 mg/kg, route oral; conditions: in vivo; how it was run: as §1
[8] = AUC (0 to t) in Wistar rat at 100 mg/kg, po; assay type: ADME, organism-based; design: dose 100 mg/kg, route oral; conditions: plasma; how it was run: as §1
Rattus norvegicus [9] = test: Cmax in Wistar rat at 100 mg/kg, po assessed as lapatinib; assay type: ADME, organism-based; design: dose 100 mg/kg, route oral; conditions: in vivo; how it was run: as §1
[10] = Cmax in Wistar rat at 100 mg/kg, po; assay type: ADME, organism-based; design: dose 100 mg/kg, route oral; conditions: in vivo; how it was run: as §1
Rattus norvegicus [11] = test: Tmax in Wistar rat at 100 mg/kg, po assessed as lapatinib; assay type: ADME, organism-based; design: dose 100 mg/kg, route oral; conditions: in vivo; how it was run: as §1
[12] = Tmax in Wistar rat at 100 mg/kg, po; assay type: ADME, organism-based; design: dose 100 mg/kg, route oral; conditions: in vivo; how it was run: as §1
NCI-N87 [13] = test: Antitumor activity against human NCI-N87 cells xenografted in BALB/c athymic mouse assessed as tumor regression at 200 mg/kg, po qd after 28 days relative to vehicle-treated control; assay type: functional; conditions: NCI-N87, 672 h, read-out: TGI
How it was run: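 Female BALB/c athymic mice, 4–6 weeks old, received 2 × 10⁶ NCI-N87 or SK-OV-3 cells s.c. in the right flank. At a tumor volume of 100–300 mm³ they were randomized (control n = 10, treated n = 6). Tosylate salt was given at 200 mg/kg qd by oral gavage, and controls received vehicle. Tumor volume was taken as length × width²/2 by caliper. Inhibition = (1 − T/C) × 100% on mean relative tumor volume (RTV). Two-tailed t test.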

Mus musculus [14] = test: Toxicity in BALB/c athymic mouse xenografted with human SKOV3 cells assessed as bloody stool at 200 mg/kg, po qd after 4 days; assay type: organism-based, SK-OV-3; design: dose 200 mg/kg, route oral; conditions: in vivo, 96 h
Mus musculus [15] = test: Toxicity in BALB/c athymic mouse xenografted with human NCI-N87 cells assessed as bloody stool at 200 mg/kg, po qd after 4 days; assay type: organism-based; design: dose 200 mg/kg, route oral; conditions: in vivo, 96 h
Mus musculus [16] = test: Toxicity in BALB/c athymic mouse xenografted with human SKOV3 cells assessed as hematuria at 200 mg/kg, po qd after 4 days; assay type: organism-based, SK-OV-3; design: dose 200 mg/kg, route oral; conditions: in vivo, 96 h
Mus musculus [17] = test: Toxicity in BALB/c athymic mouse xenografted with human NCI-N87 cells assessed as hematuria at 200 mg/kg, po qd after 4 days; assay type: organism-based; design: dose 200 mg/kg, route oral; conditions: in vivo, 96 h
Mus musculus [18] = test: Toxicity in BALB/c athymic mouse xenografted with human SKOV3 cells assessed as weight loss at 200 mg/kg, po qd after 4 days; assay type: organism-based, SK-OV-3; design: dose 200 mg/kg, route oral; conditions: in vivo, 96 h
Mus musculus [19] = test: Toxicity in BALB/c athymic mouse xenografted with human NCI-N87 cells assessed as weight loss at 200 mg/kg, po qd after 4 days; assay type: organism-based; design: dose 200 mg/kg, route oral; conditions: in vivo, 96 h
BT-474 = test: Cytotoxicity against human BT474 cells after 72 hrs by SRB assay; assay type: functional, cell-based; conditions: BT-474, 72 h
NCI-N87 [20] = test: Cytotoxicity against human NCI-N87 cells after 72 hrs by SRB assay; assay type: functional, cell-based; conditions: NCI-N87, 72 h
[21] = biological target: Receptor tyrosine-protein kinase erbB-2 (Homo sapiens, UniProt P04626); test: Inhibition of HER-2 (unknown origin) using poly-(Glu4-Tyr) as substrate after 1 hr by ELISA-based spectrophotometry
Chain of Receptor tyrosine-protein kinase erbB-2 (P04626 whole entry): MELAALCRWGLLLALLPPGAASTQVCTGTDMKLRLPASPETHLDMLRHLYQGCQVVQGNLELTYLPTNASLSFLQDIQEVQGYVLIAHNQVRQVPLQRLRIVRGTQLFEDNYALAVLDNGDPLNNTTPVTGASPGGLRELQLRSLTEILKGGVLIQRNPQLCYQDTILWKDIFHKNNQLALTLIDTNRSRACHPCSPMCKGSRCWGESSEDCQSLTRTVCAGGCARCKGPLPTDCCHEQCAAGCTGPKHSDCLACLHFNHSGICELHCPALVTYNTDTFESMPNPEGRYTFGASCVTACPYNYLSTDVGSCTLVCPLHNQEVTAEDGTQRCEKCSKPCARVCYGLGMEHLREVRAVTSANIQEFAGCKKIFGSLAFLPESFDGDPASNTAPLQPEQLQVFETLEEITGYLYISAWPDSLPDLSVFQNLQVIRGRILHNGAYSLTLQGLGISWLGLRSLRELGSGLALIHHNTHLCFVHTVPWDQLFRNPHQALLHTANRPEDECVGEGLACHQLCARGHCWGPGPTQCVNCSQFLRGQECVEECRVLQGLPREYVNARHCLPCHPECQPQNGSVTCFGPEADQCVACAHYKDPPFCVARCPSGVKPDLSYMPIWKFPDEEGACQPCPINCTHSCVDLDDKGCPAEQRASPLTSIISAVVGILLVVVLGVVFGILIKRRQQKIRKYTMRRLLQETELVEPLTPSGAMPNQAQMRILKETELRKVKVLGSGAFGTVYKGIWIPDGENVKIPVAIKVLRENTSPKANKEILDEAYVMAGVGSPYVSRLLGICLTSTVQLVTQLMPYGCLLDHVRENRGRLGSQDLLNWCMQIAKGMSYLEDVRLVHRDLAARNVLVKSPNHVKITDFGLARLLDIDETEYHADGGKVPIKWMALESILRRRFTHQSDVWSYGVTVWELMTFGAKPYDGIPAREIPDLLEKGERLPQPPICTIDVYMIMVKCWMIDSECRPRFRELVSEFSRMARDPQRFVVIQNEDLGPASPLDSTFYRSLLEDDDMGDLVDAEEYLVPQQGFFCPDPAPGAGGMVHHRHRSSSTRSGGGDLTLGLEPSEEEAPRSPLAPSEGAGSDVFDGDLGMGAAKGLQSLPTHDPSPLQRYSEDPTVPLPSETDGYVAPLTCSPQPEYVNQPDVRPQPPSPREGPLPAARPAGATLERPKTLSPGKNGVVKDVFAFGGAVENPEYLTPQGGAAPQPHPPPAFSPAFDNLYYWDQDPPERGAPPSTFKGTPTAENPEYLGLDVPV
How it was run: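 ELISA on plates pre-coated with poly(Glu,Tyr 4:1) substrate. Serially diluted compounds plus ATP were added in 50 mM HEPES pH 7.4 containing 20 mM MgCl₂, 0.2 mM MnCl₂, 0.1 mM Na₃VO₄ and 1 mM DTT. Phosphotyrosine was detected with anti-phosphotyrosine antibody PY99 (1:500), then HRP anti-mouse IgG, then o-phenylenediamine/H₂O₂ at pH 5.5.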

[22] = biological target: Epidermal growth factor receptor (Homo sapiens, UniProt P00533); test: Inhibition of EGFR (unknown origin) using poly-(Glu4-Tyr) as substrate after 1 hr by ELISA-based spectrophotometry
Chain of Epidermal growth factor receptor (P00533 whole entry): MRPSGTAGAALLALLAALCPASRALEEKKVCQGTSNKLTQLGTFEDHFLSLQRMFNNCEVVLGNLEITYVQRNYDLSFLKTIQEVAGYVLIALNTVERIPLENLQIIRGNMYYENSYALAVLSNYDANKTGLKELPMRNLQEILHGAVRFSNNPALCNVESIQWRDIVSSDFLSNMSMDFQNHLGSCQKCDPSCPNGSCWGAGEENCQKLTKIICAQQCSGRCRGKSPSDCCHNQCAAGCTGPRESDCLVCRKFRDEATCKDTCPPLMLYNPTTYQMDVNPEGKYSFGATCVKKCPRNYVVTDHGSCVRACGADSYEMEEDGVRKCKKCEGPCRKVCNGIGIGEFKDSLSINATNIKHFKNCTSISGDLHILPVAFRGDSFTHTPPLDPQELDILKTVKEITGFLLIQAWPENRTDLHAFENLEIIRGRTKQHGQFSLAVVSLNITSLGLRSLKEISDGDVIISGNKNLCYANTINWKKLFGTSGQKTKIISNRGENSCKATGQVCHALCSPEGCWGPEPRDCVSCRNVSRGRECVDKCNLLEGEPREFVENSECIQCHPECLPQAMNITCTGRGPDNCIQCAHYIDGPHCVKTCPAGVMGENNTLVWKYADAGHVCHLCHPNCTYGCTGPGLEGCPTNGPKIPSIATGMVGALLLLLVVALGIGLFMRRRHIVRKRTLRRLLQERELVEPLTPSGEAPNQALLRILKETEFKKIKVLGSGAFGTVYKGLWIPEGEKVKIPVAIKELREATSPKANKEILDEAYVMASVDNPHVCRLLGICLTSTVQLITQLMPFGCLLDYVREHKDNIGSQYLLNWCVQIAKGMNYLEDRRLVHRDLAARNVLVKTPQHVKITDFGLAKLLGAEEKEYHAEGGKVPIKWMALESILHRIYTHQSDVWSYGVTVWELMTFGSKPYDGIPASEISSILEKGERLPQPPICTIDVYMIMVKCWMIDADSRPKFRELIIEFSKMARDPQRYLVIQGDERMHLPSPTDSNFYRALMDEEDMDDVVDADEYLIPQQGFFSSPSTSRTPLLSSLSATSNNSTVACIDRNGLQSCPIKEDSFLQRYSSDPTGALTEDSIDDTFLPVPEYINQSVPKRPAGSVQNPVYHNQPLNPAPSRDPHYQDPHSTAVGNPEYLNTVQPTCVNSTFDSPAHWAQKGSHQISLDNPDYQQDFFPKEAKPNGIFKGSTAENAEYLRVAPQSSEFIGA

[23] = Aqueous solubility of the compound at 25 degC by shake-flask method; assay type: physicochemical; conditions: unbuffered water
SK-OV-3 = test: Antitumor activity against human SKOV3 cells xenografted in BALB/c athymic mouse assessed as tumor regression at 200 mg/kg, po qd after 21 days relative to vehicle-treated control; conditions: SK-OV-3, po, 504 h, read-out: TGI
Mus musculus [24] = test: Toxicity in BALB/c athymic mouse xenografted with human SKOV3 cells assessed as death at 200 mg/kg, po qd after 4 days; assay type: organism-based, SK-OV-3; design: dose 200 mg/kg, route oral; conditions: in vivo, 96 h
How it was run: (§2)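 Female BALB/c athymic mice, 4-6 weeks old and pathogen-free, were housed under sterile conditions. NCI-N87 or SK-OV-3 cells (2 × 10⁶) were implanted s.c. in the right flank. At tumor volumes of 100-300 mm³, mice were randomized to vehicle control (n = 10) or treatment (n = 6). Treatment was the tosylate salt at 200 mg/kg by oral gavage once daily. Mice were monitored for clinical signs, body weight and death.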

Mus musculus [25] = test: Toxicity in BALB/c athymic mouse xenografted with human NCI-N87 cells assessed as death at 200 mg/kg, po qd after 4 days; assay type: organism-based; design: dose 200 mg/kg, route oral; conditions: in vivo, 96 h; how it was run: as §2
Mus musculus [26] = test: Toxicity in BALB/c athymic mouse xenografted with human SKOV3 cells assessed as scruffy skin at 200 mg/kg, po qd; assay type: organism-based, SK-OV-3; design: dose 200 mg/kg, route oral; conditions: in vivo
Mus musculus [27] = test: Toxicity in BALB/c athymic mouse xenografted with human NCI-N87 cells assessed as scruffy skin at 200 mg/kg, po qd; assay type: organism-based; design: dose 200 mg/kg, route oral; conditions: in vivo
Mus musculus [28] = test: Toxicity in BALB/c athymic mouse xenografted with human SKOV3 cells assessed as diarrhea at 200 mg/kg, po qd; assay type: organism-based, SK-OV-3; design: dose 200 mg/kg, route oral; conditions: in vivo
Mus musculus [29] = test: Toxicity in BALB/c athymic mouse xenografted with human NCI-N87 cells assessed as diarrhea at 200 mg/kg, po qd; assay type: organism-based; design: dose 200 mg/kg, route oral; conditions: in vivo
Mus musculus [30] = test: Toxicity in BALB/c athymic mouse xenografted with human SKOV3 cells assessed as lethargic condition at 200 mg/kg, po qd; assay type: organism-based, SK-OV-3; design: dose 200 mg/kg, route oral; conditions: in vivo
Mus musculus [31] = test: Toxicity in BALB/c athymic mouse xenografted with human NCI-N87 cells assessed as lethargic condition at 200 mg/kg, po qd; assay type: organism-based; design: dose 200 mg/kg, route oral; conditions: in vivo

CSCCNCc1ccc(-c2ccc3ncnc(Nc4ccc(OCc5cccc(F)c5)c(Cl)c4)c3c2)o1.Cc1ccc(S(=O)(=O)O)cc1
beta t1/2 (Rattus norvegicus [1]): 4.18 h
half-life [2]: 4.43 h
MRT (Rattus norvegicus [3]): 8.34 h
MRT [4]: 8.19 h
AUC (Rattus norvegicus [5]): 2058 ng·h/mL
AUC(0-inf) [6]: 8130 ng·h/mL
AUCt (Rattus norvegicus [7]): 1994 ng·h/mL
AUC(0-t) [8]: 7890 ng·h/mL
Cmax (Rattus norvegicus [9]): 242 ng/mL
Cmax [10]: 854 ng/mL
Tmax (Rattus norvegicus [11]): 3 h
Tmax [12]: 3 h
inhibition in vivo at 200 mg/kg (NCI-N87 [13]): 84.7%
Activity (Mus musculus [14]): Non-toxic
Activity (Mus musculus [15]): Non-toxic
Activity (Mus musculus [16]): Non-toxic
Activity (Mus musculus [17]): Non-toxic
Activity (Mus musculus [18]): Non-toxic
Activity (Mus musculus [19]): Non-toxic
IC50 (BT-474): 35.1 nM
IC50 (NCI-N87 [20]): 47.3 nM
IC50 [21]: 18.3 nM
IC50 [22]: 25.1 nM
solubility [23]: 3 µg/mL
inhibition in vivo at 200 mg/kg (SK-OV-3): 74.6%

CCOC(=O)N1CCN(Cc2ccc(-c3ccc4ncnc(Nc5ccc(OCc6cccc(F)c6)c(Cl)c5)c4c3)o2)CC1
IC50 [21]: 14.4 nM
IC50 [22]: 28 nM

Cc1ccc(S(=O)(=O)O)cc1.Fc1cccc(COc2ccc(Nc3ncnc4ccc(-c5ccc(CN6CCNCC6)o5)cc34)cc2Cl)c1
Activity (Mus musculus [24]): Toxic
Activity (Mus musculus [25]): Toxic
Activity (Mus musculus [16]): Toxic
Activity (Mus musculus [17]): Toxic
Activity (Mus musculus [18]): Toxic
Activity (Mus musculus [19]): Toxic
Activity (Mus musculus [26]): Toxic
Activity (Mus musculus [27]): Toxic
Activity (Mus musculus [28]): Toxic
Activity (Mus musculus [29]): Toxic
Activity (Mus musculus [30]): Toxic
Activity (Mus musculus [31]): Toxic
IC50 (BT-474): 41.9 nM
IC50 (NCI-N87 [20]): 29.2 nM
IC50 [21]: 12.3 nM

CN1CCN(Cc2ccc(-c3ccc4ncnc(Nc5ccc(OCc6cccc(F)c6)c(Cl)c5)c4c3)o2)CC1
IC50 [21]: 23.7 nM
IC50 [22]: 12.5 nM

CC(=O)N1CCN(Cc2ccc(-c3ccc4ncnc(Nc5ccc(OCc6cccc(F)c6)c(Cl)c5)c4c3)o2)CC1
IC50 [21]: 6.8 nM
IC50 [22]: 11.4 nM

NS(=O)(=O)CCNCc1ccc(-c2ccc3ncnc(Nc4ccc(OCc5cccc(F)c5)c(Cl)c4)c3c2)o1
IC50 [21]: 3.9 nM
